“And” between values parts separate entries of the source, which are not always exact repeats. Equal values may be shown once. The source made the active and inactive calls. The calls are words filed in the database; no cut-off is given here.
Assays:
[1] = molecular target: T1, Tyrosine-protein phosphatase non-receptor type 1 (Homo sapiens, UniProt P18031); test: Inhibition of human recombinant PTP1B using p-nitrophenylphosphate as substrate
T1 sequence (P18031 whole entry): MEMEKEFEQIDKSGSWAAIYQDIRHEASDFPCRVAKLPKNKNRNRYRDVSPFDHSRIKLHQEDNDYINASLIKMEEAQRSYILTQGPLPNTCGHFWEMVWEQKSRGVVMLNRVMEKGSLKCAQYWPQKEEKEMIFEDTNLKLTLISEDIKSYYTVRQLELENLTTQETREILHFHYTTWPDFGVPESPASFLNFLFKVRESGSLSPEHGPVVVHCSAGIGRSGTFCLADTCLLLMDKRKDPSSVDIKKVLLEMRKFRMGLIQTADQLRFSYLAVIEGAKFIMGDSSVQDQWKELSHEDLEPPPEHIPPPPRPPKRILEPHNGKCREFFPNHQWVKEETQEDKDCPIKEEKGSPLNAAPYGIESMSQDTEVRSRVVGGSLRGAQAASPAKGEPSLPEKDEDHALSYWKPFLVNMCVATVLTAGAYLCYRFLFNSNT
Outline: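 Human recombinant PTP1B in 50 mM citrate pH 6.0, 0.1 M NaCl, 1 mM EDTA, 1 mM DTT, ± sample, preincubated 10 min at 37 °C. Substrate 2 mM p-NPP, then 20 min at 20 °C, stopped with NaOH, A405. Blank without enzyme corrects for non-enzymatic hydrolysis. IC50 by regression, mean ± SD of three replicates.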

[2] = molecular target: T1, Tyrosine-protein phosphatase non-receptor type 1; test: Mixed-competitive inhibition of human recombinant PTP1B using p-nitrophenylphosphate as substrate by Lineweaver-Burk plot analysis
3T3-L1 (Mus musculus) = test: Induction of 2-NBDG uptake in mouse 3T3-L1 adipocyte cells at 5 uM after 24 hrs measured after 30 mins of 2-NBDG by fluorescence assay
[3] = molecular target: T1, Tyrosine-protein phosphatase non-receptor type 1; test: Noncompetitive inhibition of human recombinant PTP1B using p-nitrophenylphosphate as substrate by Lineweaver-Burk plot analysis
[4] = Cytotoxicity against mouse NIH/3T3 cells at 50 uM after 48 hrs by MTT assay; settings: nih3t3, 48 h
[5] = molecular target: T1, Tyrosine-protein phosphatase non-receptor type 1; test: Uncompetitive inhibition of human recombinant PTP1B using p-nitrophenylphosphate as substrate by Lineweaver-Burk plot analysis

| SMILES | IC50 [1] | Ki [2] | Activity (3T3-L1 (Mus musculus)) | Ki [3] [µM] | Activity [4] | Ki [5] [µM] |
| --- | --- | --- | --- | --- | --- | --- |
| O=C(O)c1nnc(-c2ccc(-c3ccccc3)cc2)o1 | 0.7 µM | – | – | – | – | – |
| COc1ccc(C(=C2C=CC(=O)C=C2)c2c(-c3ccc(O)cc3)ccc(CO)c2C#Cc2ccc(O)cc2)cc1 | 11.5 µM | 8.9 µM | Active | – | – | – |
| OCc1ccc(-c2ccc(O)cc2O)c(C(O)(c2ccc(O)cc2)c2ccc(O)cc2)c1C#Cc1ccc(O)cc1 | 21.6 µM | – | Active | 10.3 | Non-toxic | – |
| O=C1C=CC(=C(c2ccc(O)cc2)c2c(-c3ccc(O)cc3)ccc(CO)c2C#Cc2ccc(O)cc2)C=C1 | 4.6 µM and 15.9 µM | 3 µM and 13.9 µM | Active | – | Non-toxic | – |
| COCc1ccc(-c2ccc(O)cc2O)c(C(O)(c2ccc(O)cc2)c2ccc(O)cc2)c1C#Cc1ccc(O)cc1 | 19.4 µM | – | Active | – | Non-toxic | 15.1 |

Reference: ChEMBL document CHEMBL3392973, “Insulin-mimetic selaginellins from Selaginella tamariscina with protein tyrosine phosphatase 1B (PTP1B) inhibitory activity” (J Nat Prod, 2015)
